Experiments:
[1] = Platelet P2T receptor antagonist activity in human platelet assay; format: functional
Summary of the method: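 Human washed platelets in modified Tyrode buffer, stimulated to aggregate with ADP; aggregation followed turbidimetrically. Inhibition measured across a concentration range, pIC50 calculated from the concentration-response. Mean of four determinations (nine for one compound).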

Rattus norvegicus = organism: Rattus norvegicus; test: Recovery of ADP-induced platelet aggregation 20 minutes post dose. mean of four determinations and spread of results; format: functional
Summary of the method: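 Anesthetized rat; ADP-induced platelet aggregation measured 20 min after dosing to gauge recovery of aggregation (functional kinetics). Mean of four determinations, with spread of results.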

SMILES | Log IC50 [1] | Recovery of ADP-induced platelet aggregation (Rattus norvegicus)
CCSc1nc(N)c2ncn([C@@H]3O[C@H](COP(=O)(O)OP(=O)(O)C(Cl)(Cl)P(=O)(O)O)[C@@H](O)[C@H]3O)c2n1 | -6.53 | –
CCCSc1nc(N)c2ncn([C@@H]3O[C@H](COP(=O)(O)OP(=O)(O)C(Cl)(Cl)P(=O)(O)O)[C@@H](O)[C@H]3O)c2n1 | -8.6 | 93%
Nc1ncnc2c1ncn2[C@@H]1O[C@H](COP(=O)(O)OP(=O)(O)C(Cl)(Cl)P(=O)(O)O)[C@@H](O)[C@H]1O | -3.5 | –
Nc1ncnc2c1ncn2[C@@H]1O[C@H](COP(=O)(O)OP(=O)(O)C(F)(F)P(=O)(O)O)[C@@H](O)[C@H]1O | -3.5 | –
CCCSc1nc(N)c2ncn([C@@H]3O[C@H](COP(=O)(O)OP(=O)(O)C(F)(F)P(=O)(O)O)[C@@H](O)[C@H]3O)c2n1 | -8.16 | –

More lines, main results first:

Log IC50 [1] | SMILES | Recovery of ADP-induced platelet aggregation (Rattus norvegicus)
-9.35 | CSCCNc1nc(SCCC(F)(F)F)nc2c1ncn2[C@@H]1O[C@H](COP(=O)(O)OP(=O)(O)C(Cl)(Cl)P(=O)(O)O)[C@@H](O)[C@H]1O [CANGRELOR] | 79%
-9.14 | O=P(O)(OC[C@H]1O[C@@H](n2cnc3c(NCC(F)(F)F)nc(SCCC(F)(F)F)nc32)[C@H](O)[C@@H]1O)OP(=O)(O)C(Cl)(Cl)P(=O)(O)O | 6%
-8.87 | Nc1nc(SCCC(F)(F)F)nc2c1ncn2[C@@H]1O[C@H](COP(=O)(O)OP(=O)(O)C(Cl)(Cl)P(=O)(O)O)[C@@H](O)[C@H]1O | –
-9.48 | CCCSc1nc(NCC(F)(F)F)c2ncn([C@@H]3O[C@H](COP(=O)(O)OP(=O)(O)C(Cl)(Cl)P(=O)(O)O)[C@@H](O)[C@H]3O)c2n1 | 10%
-9.42 | CCCSc1nc(NCCSC)c2ncn([C@@H]3O[C@H](COP(=O)(O)OP(=O)(O)C(Cl)(Cl)P(=O)(O)O)[C@@H](O)[C@H]3O)c2n1 | 33%
-8.02 | COCCNc1nc(SCCC(F)(F)F)nc2c1ncn2[C@@H]1O[C@H](COP(=O)(O)OP(=O)(O)C(Cl)(Cl)P(=O)(O)O)[C@@H](O)[C@H]1O | 64%
-7.81 | CCCSc1nc(NCCOC)c2ncn([C@@H]3O[C@H](COP(=O)(O)OP(=O)(O)C(Cl)(Cl)P(=O)(O)O)[C@@H](O)[C@H]3O)c2n1 | 48%

Source: ChEMBL document CHEMBL1132412, “Antagonists of the platelet P2T receptor: a novel approach to antithrombotic therapy” (J Med Chem, 1999)
